# Compound activity (PubChem BioAssay)
# RGS4 act: RGS4 potentiators or activators, primary screen, cell-based, HEK293 M3R inducible RGS4, calcium flux. 310,000 compounds, 0.92% hits. carbachol calcium flux Fluo4; active compounds read low. B-score at 10 µM;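 active means B-score of the integrated calcium signal more than 4 SD below the library mean, with starting fluorescence not abnormally high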;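 further: negative B-score means reduced calcium response which marks RGS4 activation or potentiation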
#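 Assay system: Inducible-RGS4 HEK293 cells carrying M3 receptor | Schedule: Compound preincubation 20 min at room temperature before agonist | Signal: Kinetic calcium fluorescence imaging with Fluo4-AM dye, 2 µM | Read-out basis: B score from integrated fluorescence ratio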
# MrgX1 ag: agonists of human MrgX1 receptor, primary screen, HEK293 cells, Fluo-4 calcium flux | B-score at 10 µM | 310,000 compounds, 0.44% hits | Fluo-4 calcium fluorescence, agonist mode; active compounds read high;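 active means calcium response B-score plate-corrected fluorescence ratio at least 3 library SD, with starting fluorescence B-score inside 5 SD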
# Target sequence (Q96LB2 whole entry, looked up): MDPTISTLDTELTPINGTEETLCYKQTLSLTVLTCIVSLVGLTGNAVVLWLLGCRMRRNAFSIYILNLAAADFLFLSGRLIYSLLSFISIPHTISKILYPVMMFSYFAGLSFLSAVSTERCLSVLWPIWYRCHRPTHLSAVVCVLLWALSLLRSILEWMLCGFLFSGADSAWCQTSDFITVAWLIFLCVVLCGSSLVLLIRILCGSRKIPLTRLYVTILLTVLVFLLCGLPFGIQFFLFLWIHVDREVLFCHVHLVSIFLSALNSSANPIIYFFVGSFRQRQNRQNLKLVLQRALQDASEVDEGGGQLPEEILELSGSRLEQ
#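 times = overnight plating, then 30 min 37 °C plus 30 min room-temperature dye loading | assay system = stable human MrgX1 HEK293 cell line | input = fifteen thousand cells per well | signal = kinetic calcium dye fluorescence, Fluo-4 NW | dosing = compound delivered in addition one of three | read-out = B-scored fluorescence response ratio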
# RGS4 block: RGS4 inhibitors, primary screen, cell-based, HEK293 M3R inducible RGS4, calcium flux; Regulator of G-protein signaling 4 (Homo sapiens), P49798; Fluo-4 calcium flux; active compounds read high; triggered by carbachol at its EC20; B-score at 10 µM; 310,000 compounds, 0.45% hits; AID 463165, 2010;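 active means B-score, a plate-corrected calcium signal, over three deviations above library mean, with baseline fluorescence within five deviations of library mean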;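 further: RGS4 expression induced by doxycycline in cells with stable M3 receptor; B-score is computed from the integrated fluorescence ratio over baseline after carbachol; higher B-score means a larger calcium signal and so more RGS4 inhibition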
# MrgX1 antag: antagonists of human MrgX1 receptor, primary screen, HEK293 cells, Fluo-4 calcium flux; BAM8-22 antagonism; active compounds read low; AID 588676, 2011; 310,000 compounds, 1.3% hits; B-score at 10 µM;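 active means calcium-response B-score plate-corrected more than 3 library SD below zero, starting fluorescence within 5 deviations, no agonist response on first addition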;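 further: peak minus trough fluorescence over baseline after final BAM8-22 challenge near maximal dose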
# MrgX1 PAM: positive allosteric modulators of MrgX1, primary screen, HEK293 cells, Fluo-4 calcium flux | 310,000 compounds, 0.63% hits | B-score at 10 µM | FDSS; active compounds read high | Mas-related G-protein coupled receptor member X1 (Homo sapiens), Q96LB2 | AID 588675, 2011;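 active means plate-corrected calcium response at least 3 library SD above typical, normal starting fluorescence, not activating the receptor alone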;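 further: compound read alongside a low EC10 to EC30 dose of BAM8-22 agonist; peak minus trough fluorescence over baseline measured at the second addition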
# Numbers without * were called inactive; i = inactive; nt = no result shown. Sampled rows, rich in hits. Any-hit rate of the full collection: about 3.5%.
SMILES,RGS4 act,MrgX1 ag,RGS4 block,MrgX1 antag,MrgX1 PAM
CC[N+]12CCC(CC1)C(=C(c1ccccc1)c1ccccc1)C2,-10*,i,i,i,i
Cc1c(N)c(C)c([N+](=O)[O-])c(C)c1[N+](=O)[O-],i,i,i,i,i
COc1ccc(CN2C(=O)NC(=O)/C(=C\c3cccc(OC)c3OC)C2=O)cc1,i,i,i,-5.5*,i
Cc1cc(C=C2C(=O)N(C)C(=S)N(C)C2=O)c(C)n1C1CCCCC1,i,47*,i,i,i
COC(=O)C1=C(c2cc3ccccc3o2)C[C@@H]2CC[C@H]1N2C(=O)NCc1ccc(C(F)(F)F)cc1,i,i,i,i,9.2*
O=[N+]([O-])c1cc(O)c(O)c([N+](=O)[O-])c1,nt,i,nt,-5.4*,i
CCN1C[C@]2(COC)CC[C@H](OC)[C@@]34C5C[C@H]6C(=O)C5[C@](O)(C[C@H]6OC)[C@@](O)(C(OC)C23)[C@@H]14 (stereo partly specified),i,i,i,i,i
Nc1c(Cl)cc([N+](=O)[O-])cc1Cl,nt,i,nt,i,i
CCCCCCOc1ccc(CN2CCN(CCO)CC2)cc1,-7.3*,i,i,i,i
Oc1cc(Cl)ccc1Oc1ccc(Cl)cc1Cl,-7.1*,i,i,i,i
C[C@H](NC(=O)CCC(=O)N1C[C@H]2C[C@H](C1)c1cccc(=O)n1C2)c1ccccc1,i,i,i,i,i
CN(C)CCSC1c2ccccc2CSc2ccccc21 (stereo unspecified),-9.1*,i,i,i,i
C[N+]1=C(/C=C/Nc2ccccc2)C(C)(C)c2ccccc21,i,i,i,-4.9*,i
OC(CN1CCCCC1)c1c[nH]c2ccccc12 (stereo unspecified),i,i,i,i,i
CC[C@@H]1C(=O)OC[C@@H]1Cc1cncn1C,nt,i,nt,i,8.7*
COc1cc(/C=C/c2nc3ccccc3c(=O)n2-c2ccc(O)cc2)ccc1O,-8.2*,i,i,i,i
NC(=O)c1ccc(N=Nc2c(O)[nH]c(=O)[nH]c2=O)cc1,i,i,i,i,i
CC(NS(C)(=O)=O)c1nnc2n1-c1ccc(Br)cc1C(c1ccccc1Cl)=NC2 (stereo unspecified),i,i,i,i,i
O=P1(Oc2ccccc2)OCCCS1 (stereo unspecified),i,i,i,i,i
C=CCN1C(=O)NC(=O)/C(=C/c2cc3c4c(c2)CCCN4CCC3)C1=O,i,i,i,i,i
C[n+]1c(-c2ccccc2)cc(-c2ccc(O)cc2)cc1-c1ccccc1,i,i,i,i,i
O=c1[nH]c(O)c(N=Nc2ccc(SC(F)F)cc2)c(=O)[nH]1,i,i,i,i,13*
Cc1c(C)c2ccc(OCC(=O)N3C[C@H]4C[C@@H](C3)c3cccc(=O)n3C4)cc2oc1=O,i,i,i,i,i
C=C1C(=O)O[C@@H]2C[C@@H](C)[C@@H]3C4OC4C(=O)[C@@]3(C)[C@@H](O)[C@H]12 (stereo partly specified),i,i,5.2*,i,i
O=[N+]([O-])c1ccccc1-c1cc(-c2ccccc2)cc(-c2ccccc2)[n+]1Cc1ccccc1Cl,-10*,i,i,-7*,i
Cc1cc(N2CCNCC2)nc2ccccc12,i,i,i,i,i
COc1ccc(C(=O)C2CN(C)CC2c2ccc(Cl)cc2)cc1 (stereo unspecified),-7.2*,i,i,i,i
